Published values gathered from unrelated publications.
Protocols differ between the studies behind these lines.
Target: Ankyrin repeat and protein kinase domain-containing protein 1 (ANKK1, Homo sapiens, UniProt Q8NFD2)
One construct used (Q8NFD2 1-765): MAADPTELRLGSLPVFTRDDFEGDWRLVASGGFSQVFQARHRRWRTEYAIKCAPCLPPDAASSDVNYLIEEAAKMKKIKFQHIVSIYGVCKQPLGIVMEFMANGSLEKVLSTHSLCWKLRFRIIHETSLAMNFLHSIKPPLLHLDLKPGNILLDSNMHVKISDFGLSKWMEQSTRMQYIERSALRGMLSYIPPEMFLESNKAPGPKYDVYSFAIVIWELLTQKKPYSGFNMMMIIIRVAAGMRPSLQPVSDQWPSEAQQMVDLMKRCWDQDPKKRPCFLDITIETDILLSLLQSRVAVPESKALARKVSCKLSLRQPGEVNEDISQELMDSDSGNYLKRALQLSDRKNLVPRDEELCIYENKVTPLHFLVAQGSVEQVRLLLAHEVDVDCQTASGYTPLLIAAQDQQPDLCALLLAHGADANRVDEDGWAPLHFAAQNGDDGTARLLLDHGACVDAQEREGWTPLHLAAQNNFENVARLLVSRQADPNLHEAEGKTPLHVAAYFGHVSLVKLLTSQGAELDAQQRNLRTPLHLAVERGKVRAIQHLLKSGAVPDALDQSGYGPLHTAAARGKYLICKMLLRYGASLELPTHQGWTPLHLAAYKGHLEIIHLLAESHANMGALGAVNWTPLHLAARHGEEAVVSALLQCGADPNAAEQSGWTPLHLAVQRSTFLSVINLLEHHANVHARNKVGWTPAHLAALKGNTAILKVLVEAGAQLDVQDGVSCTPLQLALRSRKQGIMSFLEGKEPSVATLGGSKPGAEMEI

COc1ccc2cc(OCC3(C(=O)O)CN(C(=O)c4ccc(F)cc4)C3)ccc2c1  remaining binding (cell-free assay, competition with immobilised ligand; 1 µM): 86%
Cc1cnc(Nc2ccc(C(=O)N3CCC(N4CCCC4)CC3)cc2)nc1-c1cc2ccccc2s1  remaining binding (binding, competition with immobilised ligand; 1 µM): 62%
CN(C)c1ncc(F)c(-c2cnn3ncccc23)n1  remaining binding (binding; 1 µM): 69%
COc1cnc(Nc2cccc(S(N)(=O)=O)c2)nc1N1CCN(c2ccccc2)C(=O)C1  remaining binding (binding, competition with immobilised ligand; 1 µM): 82%
O=C(NCCCC1CCCCC1)c1ccc(CNC(=O)c2cnn(-c3ccccc3)c2C(F)(F)F)cc1  remaining binding (cell-free assay, competition with immobilised ligand; 0.1 µM): 100%
C[C@@H]1CCN(c2nccc(-c3cnn4ncccc34)n2)C1  remaining binding (binding; 1 µM): 81%
C[C@@H]1CN(c2cc(-c3n[nH]c4ccc(OC5(C)CC5)cc34)ncn2)C[C@H](C)O1  remaining binding (cell-free assay, competition with immobilised ligand; 0.1 µM): 79%
O=C(NCCCN1CCOCC1)c1ccc(Nc2ncc(Cl)c(-c3ccc(Cl)s3)n2)cc1  remaining binding (binding, competition with immobilised ligand; 1 µM): 77%
O=C(O)[C@H]1[C@H](Cn2nnc3ccccc3c2=O)CC[C@@H]1C(=O)c1ccc(OCCC2CCOCC2)cc1  remaining binding (cell-free assay, competition with immobilised ligand; 1 µM): 100%
CN(c1nccc(-c2cnn3ncccc23)n1)C1CC1  remaining binding (binding; 1 µM): 100%
O=C(Nc1c[nH]nc1C(=O)NC1CCNCC1)c1cc(F)cc(F)c1  remaining binding (binding, competition with immobilised ligand; 1 µM): 100%
COc1ncc2cc3ccccc3nc2c1C#N  remaining binding (cell-free assay, competition with immobilised ligand; 5 µM): 100%
c1ccc(N2CCN(Cc3nc4ccccc4[nH]3)CC2)nc1  remaining binding (binding, competition with immobilised ligand; 1 µM): 100%
C[C@@H](c1ccc(-n2cnc3c(N)ncnc32)cc1)N1CCc2nn(C)c(Cc3ccccc3)c2C1=O  remaining binding (binding, competition with immobilised ligand; 0.1 µM): 85%
N[C@@H]1CCN(c2nccc(-c3cnn4ncccc34)n2)C1  remaining binding (binding; 1 µM): 100%
N#Cc1ccc(Nc2ccc3[nH]c(=O)[nH]c3c2)c(Cl)c1  remaining binding (cell-free assay, competition with immobilised ligand; 1 µM): 100%
CCN1CCN(Cc2ccc(C(=O)Nc3ccc(C)c(Oc4ccc5c(c4)CC(=O)N5)c3)cc2C(F)(F)F)CC1  remaining binding (binding, competition with immobilised ligand; 1 µM): 100%
CN(C)c1nccc(-c2cnn3ncccc23)n1  remaining binding (binding; 1 µM): 100%
c1cncc(-c2cccc(Nc3nccc(NC4CCCCC4)n3)c2)c1  remaining binding (binding, competition with immobilised ligand; 10 µM): 47%
c1cnn2ncc(-c3ccnc(N4CCC45COC5)n3)c2c1  remaining binding (binding; 1 µM): 72%
O=C(c1ccc(Nc2ncc(Cl)c(-c3ccc(Cl)s3)n2)cc1)N1CCC(N2CCCC2)CC1  remaining binding (binding, competition with immobilised ligand; 1 µM): 61%
